Reference: publication PMC4257570 (Basic & Clinical Pharmacology & Toxicology, 2014)
Several values for one entry are separate records, joined by “and”; a condition that tells them apart may be missing. Identical values can stand only once. Each block holds one compound with its values, some of them ahead of it.

How the values were obtained:
[1] = ref unpublished data; cited from earlier work
[2] = Population pharmacokinetic analysis; format: in vivo, human
Method in brief: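 Oral doses were 2.5–75 mg single and 2.5–60 mg/day multiple; only vortioxetine-alone data from interaction studies were used. Models were two-compartment with lag time and first-order absorption and elimination (one- and three-compartment also tested). Covariates, including CYP genotype-inferred metaboliser status, were added forward then deleted backward. Bootstrap gave 95% CIs.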

[3] = cited from earlier work
[4] = cited from earlier work; remark: listed apart in the source
[5] = no reference given; cited from earlier work
[6] = non-compartmental analysis, healthy young subjects

Compound: Cc1cc(C(=O)O)ccc1Sc1ccccc1N1CCNCC1 [Lu AA34443, 3-methyl-4-(2-piperazine-1-yl-phenylsulfanyl)-benzoic acid]
Crossing of the blood–brain barrier [1]: incapable of crossing the blood–brain barrier

CL/F of CYP2C19 EMs relative to PMs ([2]; CYP2C19 EM vs PM): 1.4 times
Oral clearance (CL/F), estimate ([2]; CYP2D6-inferred extensive metabolisers (EM), final model): 34.1 L/h
Oral clearance (CL/F), estimate ([2]; CYP2D6-inferred intermediate metabolisers (IM), final model): 26.6 L/h
Oral clearance (CL/F), estimate ([2]; CYP2D6-inferred poor metabolisers (PM), final model): 18.1 L/h
Oral clearance (CL/F), estimate ([2]; CYP2D6-inferred ultra metabolisers (UM), final model): 52.9 L/h
CL/F of CYP2D6 extensive metabolisers relative to poor metabolisers ([2]; CYP2D6 EM vs PM): 1.9 times
Oral clearance (CL/F), population mean ([2]; all healthy subjects, oral dosing, from the base model): 32.7 L/h and 33 L/h
Absorption rate constant (ka), estimate ([2]; final model): 0.142 h⁻¹
Interindividual variability (IIV) of CL/F ([2]; final model): 42%
Interindividual variability (IIV) of V2/F ([2]; final model): 31%
Interindividual variability (IIV) of ka ([2]; final model): 51%
Lag-time (ALAG), estimate ([2]; final model): 0.781 h
Volume of distribution, peripheral comp (V3/F), estimate ([2]; final model): 661 L
Age on CL/F ([2]; final model, covariate effect): 0.277 L/hr/yr
Height on V2/F ([2]; final model, covariate effect): 17.4 L/cm
half-life ([2]; human, plasma, im, Estimated mean t1/2, CYP2D6-inferred metabolic status IM): 73 h
Vd/F ([2]; human, plasma, oral): 1970 L
half-life ([2]; human, plasma, oral, Estimated mean t1/2, CYP2D6-inferred metabolic status EM): 60 h
half-life ([2]; human, plasma, oral, Estimated mean t1/2, CYP2D6-inferred metabolic status PM): 104 h
half-life ([2]; human, plasma, oral, Estimated mean t1/2, CYP2D6-inferred metabolic status UM): 42 h
V2/F, population mean ([2]; men, sex as only covariate): 1940 L
Sum of the central and peripheral volumes of distribution (V2/F + V3/F) ([2]; population mean, oral administration): 2600 L
Higher exposure in a subject compared with the population mean ([2]; subject vs population mean of 44 years): ≤ 40%
CL/F, population mean ([2]; women, sex as only covariate): 30 L/h
V2/F, population mean ([2]; women, sex as only covariate): 1810 L
Compound: Br.Cc1ccc(Sc2ccccc2N2CCNCC2)c(C)c1 [vortioxetine, 1-[2-(2,4-dimethyl-phenylsulfanyl)-phenyl]-piperazine hydrobromide]
Absolute bioavailability for oral administration [3]: 75%
Clearance (oral clearance) [3, 6]: 47 L/h
Elimination half-life [3, 6]: 57 h
Change of CL/F of vortioxetine when co-administered with bupropion ([4]; bupropion (CYP2D6 inhibitor)): reduced approximately by half
Increase of vortioxetine exposure with co-administration of bupropion ([4]; bupropion (CYP2D6 inhibitor)): approximately 2 fold
Decrease of AUC of vortioxetine with co-administration of rifampicin ([4]; rifampicin (broad CYP inducer)): 72%
Effect of co-administration of omeprazole on vortioxetine steady-state exposure ([4]; single dose of omeprazole (CYP2C19 inhibitor)): no effects
Renal clearance [5]: negligible
